Experimental data from ChEMBL document CHEMBL3792364, “Identification and biological activity of 6-alkyl-substituted 3-methyl-pyridine-2-carbonyl amino dimethyl-benzoic acid EP4 antagonists” (Bioorg Med Chem Lett, 2016).
pIC50: −log10 of the molar value. ≈ marks a conversion by molar mass, not a printed value.

How the values were obtained:
[1] = biological target: T1, Prostaglandin E2 receptor EP4 subtype (Homo sapiens, UniProt P35408); assay: Antagonist activity against EP4 in human whole blood assessed as reversal of PGE2-mediated suppression of LPS-induced TNF-alpha production preincubated for 30 mins followed by LPS stimulation measured after 20 to 24 hrs by enzyme immunoassay; assay type: tissue-based
Summary of the method: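 Pooled blood from donors free of NSAIDs or celecoxib for 48 h and of glucocorticoids for 2 weeks. Blood pretreated 30 min at 37 °C, 5% CO2 with compound in DMSO (7-point curve, triplicate). LPS […] ± 10 nM PGE2 (final) added, then incubated 20–24 h. Plasma TNFα read at A450-A650. IC50 from sigmoidal nonlinear fit; geometric mean of independent runs.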

[2] = Aqueous solubility of compound at pH 6 at 2 mM after 20 hrs by HPLC; assay type: physicochemical; conditions: aqueous medium
Summary of the method: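 Samples in DMSO dried 12 h, then redissolved at pH 6 at a 2 mM target concentration. Stirred 20 h, filtered through 0.7 µm GF filter. Filtrate concentration measured by HPLC against a DMSO standard curve.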

[3] = biological target: T1, Prostaglandin E2 receptor EP4 subtype; assay: Antagonist activity against human EP4 expressed in HEK293 cells assessed as inhibition of PGE2-stimulated production of cAMP incubated for 20 mins by HTRF assay; assay type: functional, cell-based

T1 sequence (P35408 whole entry): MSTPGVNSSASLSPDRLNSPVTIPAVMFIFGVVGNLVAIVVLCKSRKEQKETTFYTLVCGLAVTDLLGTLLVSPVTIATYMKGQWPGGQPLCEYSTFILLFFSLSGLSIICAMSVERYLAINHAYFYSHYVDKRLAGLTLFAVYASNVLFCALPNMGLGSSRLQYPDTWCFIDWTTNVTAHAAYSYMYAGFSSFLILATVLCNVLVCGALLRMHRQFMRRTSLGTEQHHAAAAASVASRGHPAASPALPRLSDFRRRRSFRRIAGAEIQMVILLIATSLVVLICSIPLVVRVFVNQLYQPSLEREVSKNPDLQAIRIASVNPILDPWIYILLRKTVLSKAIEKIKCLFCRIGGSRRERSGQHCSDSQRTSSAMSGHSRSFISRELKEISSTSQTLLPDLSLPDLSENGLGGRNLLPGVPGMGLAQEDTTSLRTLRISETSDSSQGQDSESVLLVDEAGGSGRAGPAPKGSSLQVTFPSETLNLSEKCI

pIC50 [1] | solubility at 20 h, 2000 µM [2] [µg/mL] | pIC50 [3] | SMILES
5.84 | 784 (≈ 2040 µM) | 7.71 | Cc1ccc(N2CCC(O)CC2)nc1C(=O)Nc1c(C)ccc(C(=O)O)c1C
5.94 |  | 8.79 | Cc1ccc(N2CCC(F)(F)CC2)nc1C(=O)Nc1c(C)cc(C(=O)O)cc1C
5.54 |  | 7.85 | Cc1ccc(N2CCCC(CO)C2)nc1C(=O)Nc1c(C)ccc(C(=O)O)c1C (configuration not stated)
